≈ marks a conversion by molar mass, not a printed value.
Key:
[1] = tested on: BT474, MDA-MB-468, and WHIM12 tumors; test: Heavy acetate stable isotope tracing in tumors; type: in vivo, mouse
Outline: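 Tumor-bearing mice received 2% D3- or 13C2-acetate in drinking water for two days, plus a 2 g/kg IP heavy-acetate bolus 90 min before sacrifice. Tumors excised under anesthesia and flash-frozen. Extraction at 40 mg/mL in methanol/acetonitrile/water (5:3:2) by bead homogenization, cleared twice. Citrate labeling analysed by HILIC LC-MS.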

[2] = tested on: Brpkp110 tumors; test: Brpkp110 tumor growth in NSG mice; type: in vivo, mouse
Outline: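 Brpkp110 cells (5×10^5 in PBS:Matrigel) implanted subcutaneously in 5–6-week-old female NSG mice, then randomized. Daily dosing: vehicle (10% DMSO, 20% solutol, 70% water with 0.5% Tween20) or 100 mg/kg test compound. Volume (L × W²)/2 from calipers thrice weekly. Resected tumors: formalin-fixed, paraffin-embedded, citrate steam retrieval, H2O2 block, Ki67 antibody, DAB with hematoxylin counterstain.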

[3] = Water solubility in PBS; type: physicochemical; settings: PBS buffer, pH 7.4
Outline: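 10 mg test compound in 1 mL PBS pH 7.4, sonicated 30 min, vortexed 30 min at low speed, then left 16–24 h at room temperature. Filtered (0.22 μm) and 10-fold serially diluted in triplicate in ACN:water (1:1). Internal standard added; LC-MS/MS quantitation against a five-standard calibration curve.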

solubility [3]: 21.7 µM (≈ 9.32 µg/mL)
Structure (SMILES): CCn1c(C(O)(c2ccccc2)c2ccccc2)nc2ccc(C(=O)NC[C@@H](C)O)cc21 [VY-3-135, (R)-1-ethyl-2-(hydroxydiphenylmethyl)-N-(2-hydroxypropyl)-1H-benzo[d]imidazole-6-carboxamide]
D3-acetate labeling of citrate in MDA-MB-468 tumors ([1]; MDA-MB-468 tumors): increase in D3-acetate labeling of citrate | D3-acetate or 13C2-acetate labeling of citrate in tumors ([1]; readout of ACSS1): did not observe any inhibitory effect | tumor growth ([2]; Brpkp110 (ACSS2 high), 100 mpk daily IP): marked inhibition | Ki67 staining of tumors (proliferation) ([2]; Brpkp110 tumors): less proliferative
